{"source": "ChEMBL document CHEMBL1155269", "about": "“Synthesis and antibacterial activity of some new heterocycles incorporating phthalazine” (2009)", "key": {"Bacillus thuringiensis": {"tested_on": "Bacillus thuringiensis", "test": "Antibacterial activity against Bacillus thuringiensis at 2 mg/ml after 24 hrs by agar diffusion assay", "format": "functional", "settings": "read-out: DIZ", "in_short": "(§1)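 Agar diffusion; compounds applied as 2 mg ml−1 solutions in DMSO to agar media seeded with the test bacterium (cultures maintained on nutrient agar). DMSO-only control included for each organism; ampicillin and chloramphenicol references at 2 mg ml−1. Plates incubated 24 h at 30 °C, then inhibition zone diameter (mm) measured.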"}, "Escherichia coli": {"tested_on": "Escherichia coli", "test": "Antibacterial activity against Escherichia coli at 2 mg/ml after 24 hrs by agar diffusion assay", "format": "functional", "settings": "read-out: DIZ", "in_short": "as §1"}}}
{"smiles": "N#CC(Br)(Br)C(=O)N1NC(=O)C2C3c4ccccc4C(c4ccccc43)C2C1=O", "note": "(centres undefined)", "values": [{"measurement": "zone of inhibition at 2000 µg/mL", "setting": "Bacillus thuringiensis", "result": 27, "unit": "mm"}, {"measurement": "zone of inhibition at 2000 µg/mL", "setting": "Escherichia coli", "result": 29, "unit": "mm"}]}
{"smiles": "CS/C(Nc1ccccc1)=C(/C#N)C(=O)N1NC(=O)C2C3c4ccccc4C(c4ccccc43)C2C1=O", "note": "(centres undefined)", "values": [{"measurement": "zone of inhibition at 2000 µg/mL", "setting": "Bacillus thuringiensis", "result": 26, "unit": "mm"}, {"measurement": "zone of inhibition at 2000 µg/mL", "setting": "Escherichia coli", "result": 30, "unit": "mm"}]}
{"smiles": "O=C1NN(C(=O)c2cc3ccccc3oc2=O)C(=O)C2C3c4ccccc4C(c4ccccc43)C12", "note": "(centres undefined)", "values": [{"measurement": "zone of inhibition at 2000 µg/mL", "setting": "Bacillus thuringiensis", "result": 16, "unit": "mm"}, {"measurement": "zone of inhibition at 2000 µg/mL", "setting": "Escherichia coli", "result": 15, "unit": "mm"}]}
{"smiles": "Nc1c(C(=O)N2NC(=O)C3C4c5ccccc5C(c5ccccc54)C3C2=O)sc(=S)n1-c1ccccc1", "note": "(centres undefined)", "values": [{"measurement": "zone of inhibition at 2000 µg/mL", "setting": "Bacillus thuringiensis", "result": 16, "unit": "mm"}, {"measurement": "zone of inhibition at 2000 µg/mL", "setting": "Escherichia coli", "result": 11, "unit": "mm"}]}
{"smiles": "CSC(=S)C(C#N)C(=O)N1NC(=O)C2C3c4ccccc4C(c4ccccc43)C2C1=O", "note": "(centres undefined)", "values": [{"measurement": "zone of inhibition at 2000 µg/mL", "setting": "Bacillus thuringiensis", "result": 22, "unit": "mm"}, {"measurement": "zone of inhibition at 2000 µg/mL", "setting": "Escherichia coli", "result": 22, "unit": "mm"}]}
{"smiles": "CC1=Nc2c(sc(=S)n2-c2ccccc2)C(=O)N2C(=O)C3C4c5ccccc5C(c5ccccc54)C3C(=O)N12", "note": "(centres undefined)", "values": [{"measurement": "zone of inhibition at 2000 µg/mL", "setting": "Bacillus thuringiensis", "result": 16, "unit": "mm"}, {"measurement": "zone of inhibition at 2000 µg/mL", "setting": "Escherichia coli", "result": 11, "unit": "mm"}]}
{"smiles": "O=C(N[C@H](CO)[C@H](O)c1ccc([N+](=O)[O-])cc1)C(Cl)Cl", "note": "[CHLORAMPHENICOL]", "values": [{"measurement": "zone of inhibition at 2000 µg/mL", "setting": "Bacillus thuringiensis", "result": 20, "unit": "mm"}, {"measurement": "zone of inhibition at 2000 µg/mL", "setting": "Escherichia coli", "result": 23, "unit": "mm"}]}
{"smiles": "Cc1cc(C)c2c(N/N=C(\\C#N)C(=O)N3NC(=O)C4C5c6ccccc6C(c6ccccc65)C4C3=O)n[nH]c2n1", "note": "(centres undefined)", "values": [{"measurement": "zone of inhibition at 2000 µg/mL", "setting": "Bacillus thuringiensis", "result": 20, "unit": "mm"}, {"measurement": "zone of inhibition at 2000 µg/mL", "setting": "Escherichia coli", "result": 30, "unit": "mm"}]}
{"smiles": "CC1(C)S[C@@H]2[C@H](NC(=O)[C@H](N)c3ccccc3)C(=O)N2[C@H]1C(=O)O", "note": "[AMPICILLIN]", "values": [{"measurement": "zone of inhibition at 2000 µg/mL", "setting": "Bacillus thuringiensis", "result": 19, "unit": "mm"}, {"measurement": "zone of inhibition at 2000 µg/mL", "setting": "Escherichia coli", "result": 18, "unit": "mm"}]}
{"smiles": "N#CC(Br)C(=O)N1NC(=O)C2C3c4ccccc4C(c4ccccc43)C2C1=O", "note": "(centres undefined)", "values": [{"measurement": "zone of inhibition at 2000 µg/mL", "setting": "Bacillus thuringiensis", "result": 16, "unit": "mm"}, {"measurement": "zone of inhibition at 2000 µg/mL", "setting": "Escherichia coli", "result": 20, "unit": "mm"}]}
{"smiles": "N=c1oc2ccccc2cc1C(=O)N1NC(=O)C2C3c4ccccc4C(c4ccccc43)C2C1=O", "note": "(centres undefined)", "values": [{"measurement": "zone of inhibition at 2000 µg/mL", "setting": "Bacillus thuringiensis", "result": 20, "unit": "mm"}, {"measurement": "zone of inhibition at 2000 µg/mL", "setting": "Escherichia coli", "result": 12, "unit": "mm"}]}
{"smiles": "N#CC(C(=O)N1NC(=O)C2C3c4ccccc4C(c4ccccc43)C2C1=O)=C1SCCS1", "note": "(centres undefined)", "values": [{"measurement": "zone of inhibition at 2000 µg/mL", "setting": "Bacillus thuringiensis", "result": 13, "unit": "mm"}]}
{"smiles": "N#CC(C(=O)N1NC(=O)C2C3c4ccccc4C(c4ccccc43)C2C1=O)=C1SCCCS1", "note": "(centres undefined)", "values": [{"measurement": "zone of inhibition at 2000 µg/mL", "setting": "Bacillus thuringiensis", "result": 15, "unit": "mm"}, {"measurement": "zone of inhibition at 2000 µg/mL", "setting": "Escherichia coli", "result": 16, "unit": "mm"}]}
{"smiles": "O=C1C2C3c4ccccc4C(c4ccccc43)C2C(=O)N2C(=O)c3sc(=S)n(-c4ccccc4)c3N=CN12", "note": "(centres undefined)", "values": [{"measurement": "zone of inhibition at 2000 µg/mL", "setting": "Bacillus thuringiensis", "result": 13, "unit": "mm"}, {"measurement": "zone of inhibition at 2000 µg/mL", "setting": "Escherichia coli", "result": 12, "unit": "mm"}]}
{"smiles": "CC1=Nc2c(s/c(=N\\N)n2-c2ccccc2)C(=O)N2C(=O)C3C4c5ccccc5C(c5ccccc54)C3C(=O)N12", "note": "(centres undefined)", "values": [{"measurement": "zone of inhibition at 2000 µg/mL", "setting": "Bacillus thuringiensis", "result": 19, "unit": "mm"}, {"measurement": "zone of inhibition at 2000 µg/mL", "setting": "Escherichia coli", "result": 13, "unit": "mm"}]}
